Source: ChEMBL document CHEMBL4316634, “Immunomodulatory Biscembranoids and Assignment of Their Relative and Absolute Configurations: Data Set Modulation in the Density Functional Theory/Nuclear Magnetic Resonance Approach” (J Nat Prod, 2019)
Activity calls are given as the source filed them. The calls are words filed in the database; no cut-off is given here.

Assays:
[1] = system: Splenocyte; assay: Cytotoxicity in C57BL/6 mouse splenocytes assessed as effect on cell viability at 3 uM by FACScan flow cytometry; type: cell-based
Method in brief: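 Splenocytes at 2 × 10^6 cell/mL from C57BL/6 mice exposed to compounds at 3 μM for 24 h, with Con A (5 μg/mL) as positive control. Cells were then collected, washed in PBS and read at once by flow cytometry for apoptosis.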

[2] = system: Splenocyte; assay: Immunomodulatory activity in C57BL/6 mouse splenocytes assessed as reduction in CD4+/CD8+ cells ratio at 3 uM incubated for 24 hrs by flow cytometric analysis; type: functional, cell-based
Method in brief: (§1)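 C57BL/6 splenocytes given compounds at 3 μM for 24 h under Con A-induced activation, with Con A (5 μg/mL) as positive control. Cells were stained with PE-CD3, FITC-CD4 and Percp/cy5.5-CD8. CD3+, CD4+ and CD8+ percentages were measured by flow cytometry, and the CD4+/CD8+ ratio was derived from them. Values are mean ± SD, n = 3.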

[3] = system: Splenocyte; assay: Immunomodulatory activity in C57BL/6 mouse splenocytes assessed as increase in CD4+/CD8+ cells ratio at 3 uM incubated for 24 hrs by flow cytometric analysis; type: functional, cell-based; method in brief: as §1
[4] = system: Splenocyte; assay: Immunomodulatory activity in C57BL/6 mouse splenocytes assessed as induction of CD3+ T cells proliferation at 3 uM incubated for 24 hrs by flow cytometric analysis; type: functional, cell-based; method in brief: as §1

CC(=O)O[C@H]1C/C(C)=C/CC/C(C)=C\C(=O)C[C@@]23C(=O)O[C@@H]([C@@H]1C(C)C)[C@@H]2CC(C)=C1CCC2=CCC[C@@](C)(OC2=O)[C@@H](O)CC/C(C)=C/[C@@H]13
Activity [1]: Non-Toxic

CC(=O)O[C@H]1C/C(C)=C/CC/C(C)=C\C(=O)C[C@@]23C(=O)O[C@@H]([C@@H]1C(C)C)[C@@H]2CC(C)=C1CCC2=CCC[C@@](C)(OC2=O)[C@@H](O)CC/C(C)=C\[C@@H]13
Activity [2]: Active
Activity [1]: Non-Toxic

CC1=C2CCC3=CCC[C@@](C)(OC3=O)[C@@H](O)CC/C(C)=C/[C@@H]2[C@]23CC(=O)C[C@@H](C)CC/C=C(\C)CC(=O)[C@@H](C(C)C)[C@H](OC2=O)[C@@H]3C1
Activity [1]: Non-Toxic

CC(=O)O[C@H]1C/C(C)=C/CC[C@H](C)CC(=O)C[C@@]23C(=O)O[C@@H]([C@@H]1C(C)C)[C@@H]2CC(C)=C1CCC2=CCC[C@@](C)(OC2=O)[C@@H](O)CC/C(C)=C\[C@@H]13
Activity [1]: Non-Toxic

CC(=O)O[C@H]1C/C(C)=C/CC[C@H](C)CC(=O)C[C@@]23C(=O)O[C@@H]([C@@H]1C(C)C)[C@@H]2CC(C)=C1CCC2=CCC[C@@](C)(OC2=O)[C@@H](O)CC/C(C)=C/[C@@H]13
Activity [3]: Active
Activity [1]: Non-Toxic

CC(=O)O[C@H]1C/C(C)=C/C/C=C(/C)CC(=O)C[C@@]23C(=O)O[C@@H]([C@@H]1C(C)C)[C@@H]2CC(C)=C1CCC2=CCC[C@@](C)(OC2=O)[C@@H](O)CC/C(C)=C/[C@@H]13
Activity [4]: Active
Activity [1]: Non-Toxic

CC(=O)O[C@H]1C/C(C)=C/CC/C(C)=C/C(=O)C[C@@]23C(=O)O[C@@H]([C@@H]1C(C)C)[C@@H]2CC(C)=C1CCC2=CCC[C@@](C)(OC2=O)[C@@H](O)CC/C(C)=C/[C@@H]13
Activity [3]: Active
Activity [4]: Active
Activity [1]: Non-Toxic
